The values below come from ChEMBL document CHEMBL4321824, “Structure-Activity Relationships of cyclo(l-Tyrosyl-l-tyrosine) Derivatives Binding to Mycobacterium tuberculosis CYP121: Iodinated Analogues Promote Shift to High-Spin Adduct” (J Med Chem, 2019).

The target of data set [1] is T1, Cytochrome P450 (Mycobacterium tuberculosis, UniProt A0A0T9WNE5).
T1 sequence (A0A0T9WNE5 whole entry): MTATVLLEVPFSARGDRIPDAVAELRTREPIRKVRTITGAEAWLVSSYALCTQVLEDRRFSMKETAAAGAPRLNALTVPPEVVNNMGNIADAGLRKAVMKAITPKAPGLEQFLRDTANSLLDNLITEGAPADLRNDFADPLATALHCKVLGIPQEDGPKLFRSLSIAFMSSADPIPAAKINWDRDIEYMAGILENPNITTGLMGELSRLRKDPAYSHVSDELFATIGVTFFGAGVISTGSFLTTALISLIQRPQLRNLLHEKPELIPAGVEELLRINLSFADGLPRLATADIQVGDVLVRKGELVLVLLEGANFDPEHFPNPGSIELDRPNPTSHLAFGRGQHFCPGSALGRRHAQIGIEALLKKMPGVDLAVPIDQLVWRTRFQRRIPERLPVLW
The data set can be described thus: Binding affinity to Mycobacterium tuberculosis His6-tagged CYP121 assessed as compound-adduct formation by measuring high spin complex at 0.5 to 2 mM incubated for 20 mins by EPR Spectroscopic method (reference value: 0%). The gist of the method:
(§1)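 EPR samples contained 155 µM CYP121 (untagged or His6-tagged) in 100 mM HEPES, 100 mM KCl, pH 7.5, with ligand or DMSO at a final 0.5–2 mM depending on solubility. Samples were incubated 20 min at room temperature and briefly centrifuged before spectra were recorded; the high-spin heme signal was assessed.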

The target in data set [2] is T1, Cytochrome P450. The data set is described as follows: Binding affinity to Mycobacterium tuberculosis His6-tagged CYP121 by UV-visible scanning spectrophotometric analysis. The procedure, abridged:
(§2)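 Spectrophotometric titration of 3–4 µM CYP121 (untagged or N-terminal His6-tagged) at 25 °C in 100 mM potassium phosphate, 200 mM KCl, pH 7.8. Ligand in DMSO added stepwise from 0 µM until no further spectral change; spectra recorded 250–800 nm. Difference spectra taken against ligand-free enzyme, and peak-minus-trough ΔAmax plotted against [ligand]. KD obtained by hyperbolic fit, or Hill fit for sigmoidal data.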

Data set [3] has as its system Mycobacterium tuberculosis. The data set is described as follows: Antimycobacterial activity against Mycobacterium tuberculosis H37Rv assessed as reduction in bacterial growth after 7 days by resazurin based fluorescence assay. The class given is functional. Particulars: 168 h; call rule not given here. The gist of the method:
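Mtb H37Rv grown in 7H9 with ADC to OD 0.6–0.8, then diluted to OD600 0.001 and added to 1:2 serial compound dilutions (usually from 100 µM; 0.1% DMSO). Incubated 7 days at 37 °C, then 0.05% w/v resazurin for 24 h at 37 °C. Fluorescence read at 590 nm, background subtracted, and survival expressed relative to untreated wells. Rifampicin served as positive control.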
(The colour change of resazurin is a common sign of viable cells or microbes.)

Data set [4] concerns the target T1, Cytochrome P450. The data set can be described thus: Binding affinity to Mycobacterium tuberculosis His6-tagged CYP121 assessed as compound-adduct formation by measuring high spin complex by UV-visible scanning spectrophotometric analysis relative to control. Details: concentration or dose not given beside the values. The procedure, abridged: (§3)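 Fraction of high-spin heme taken from UV-Vis titration spectra of CYP121 (untagged or His6-tagged; 3–4 µM, 25 °C, 100 mM potassium phosphate, 200 mM KCl, pH 7.8). %HS calculated from absorbances at 415 and 393 nm using LS and HS extinction coefficients.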

Data set [5] concerns the target T1, Cytochrome P450. The data set is described as follows: Potency index, ratio of cyclo(L-Tyrosine-L-tyrosine) Kd for binding affinity to Mycobacterium tuberculosis CYP121 expressed in Escherichia coli HMS174 (DE3) to test compound Kd for binding affinity to Mycobacterium tuberculosis His6-tagged CYP121 by UV-visible scanning spectrophotometric analysis.
Data set [6] has as its target T1, Cytochrome P450. The data set is described as follows: Stability in Mycobacterium tuberculosis assessed as CYP121-catalyzed turnover. The format is ADME.
Data set [7] addresses T1, Cytochrome P450. The data set is described as follows: Binding affinity to Mycobacterium tuberculosis CYP121 expressed in Escherichia coli HMS174 (DE3) assessed as compound-adduct formation by measuring high spin complex at 0.5 to 2 mM incubated for 20 mins by EPR Spectroscopic method (reference value: 0%). The procedure, abridged:
as §1

Data set [8] addresses T1, Cytochrome P450. The data set is described as follows: Binding affinity to Mycobacterium tuberculosis CYP121 expressed in Escherichia coli HMS174 (DE3) by UV-visible scanning spectrophotometric analysis. The procedure, abridged:
as §2

Data set [9] has as its target T1, Cytochrome P450. The data set is described as follows: Binding affinity to Mycobacterium tuberculosis Mycobacterium tuberculosis CYP121 expressed in Escherichia coli HMS174 (DE3) assessed as compound-adduct formation by measuring high spin complex by UV-visible scanning spectrophotometric analysis relative to control. Also on record: concentration or dose not given beside the values. The gist of the method:
as §3

The target of data set [10] is T1, Cytochrome P450. The data set is described as follows: Binding affinity to Mycobacterium tuberculosis CYP121 expressed in Escherichia coli HMS174 (DE3) at 120 uM by UV-visible scanning spectrophotometric analysis.
In data set [11] the target is T1, Cytochrome P450. The data set can be described thus: Potency index, ratio of cyclo(L-Tyrosine-L-tyrosine) Kd to test compound Kd for binding affinity to Mycobacterium tuberculosis CYP121 expressed in Escherichia coli HMS174 (DE3) by UV-visible scanning spectrophotometric analysis.

As a reminder, the Kd is the free concentration of one partner at which half of the binding sites on the other are occupied at equilibrium, for simple one-to-one binding. Usually MIC stands for the lowest concentration that inhibits growth of the organism. Regarding `O=C1N[C@@H](Cc2ccc(O)c(I)c2)C(=O)N[C@H]1Cc1ccc(O)cc1`, the Activity in [1] was determined as 86%; in data set [4], 98%. In [2], this compound yielded a Kd of 0.28 µM. Moreover, in data set [3], the MIC was above 100 µM. Besides, the Ratio entry in [5] was “<= 100”. The Stability result in [6] is “Stable”.
Consider `O=C1N[C@@H](Cc2ccc(O)c(I)c2)C(=O)N[C@H]1Cc1ccc(O)c(I)c1`, for which the MIC in data set [3] was above 100 µM. Also, the Activity in [7] and in [9] was 100% each time. For the same compound, the Ratio result in data set [5] is “<= 100”. This compound yielded a dissociation constant Kd in [8] of 0.45 µM. In addition, the Stability result in [6] is “Stable”.
With `Cc1cc(O)ccc1C[C@@H]1NC(=O)[C@H](Cc2ccc(O)cc2)NC1=O`, the Activity came out at 0.6% in data set [1] and 20% in data set [4]. The Kd in [2] was 39.8 µM. In addition, in data set [3], the MIC is above 100 µM. In [6], the Stability result is reported as “Stable”.
Consider `O=C1N[C@@H](Cc2ccc(O)c(F)c2)C(=O)N[C@H]1Cc1ccc(O)cc1`, for which the Activity in data set [1] stood at 1.2%; in data set [4], 36%. This compound gave a Kd in data set [2] of 12.8 µM. Also, in data set [3], the MIC is above 100 µM. Besides, in [6], the Stability result is on record as “Stable”.
Turning to `O=C1N[C@@H](Cc2ccc(O)c(Br)c2)C(=O)N[C@H]1Cc1ccc(O)cc1`, the Activity came out at 68% in data set [1] and 85% in [4]. In data set [2], this compound had a Kd of 0.46 µM. Further, the MIC in [3] was above 100 µM. Also, in [6], the Stability entry is on record as “Stable”.
Take `Cc1cc(C[C@@H]2NC(=O)[C@H](Cc3ccc(O)cc3)NC2=O)cc(C)c1O`: the Activity in data set [1] was 62%; in [4] it was 75%. Moreover, in data set [2], the Kd was 15.1 µM. The MIC in [3] is above 100 µM. Further, the Stability result in [6] is “Stable”.
As for `O=C1N[C@@H](Cc2ccc(O)cc2)C(=O)N[C@H]1Cc1ccc(O)cc1`, the values for the Activity in [7] and in data set [9] were 2.7% and 52%, respectively.
Consider `Cc1cc(O)cc(C)c1C[C@@H]1NC(=O)[C@H](Cc2ccc(O)cc2)NC1=O`, for which the figures for the Activity result in [10], in data set [1] and in data set [4] were “Not Active”, 1.9% and 1%, respectively. The compound also returned a Kd in data set [2] above 100 µM. In data set [3], the MIC is above 100 µM. Moreover, the Stability result in data set [6] was “Stable”.
For `O=C1N[C@@H](Cc2ccc(O)cc2)C(=O)N[C@H]1Cc1ccccc1`, the MIC in data set [3] was above 100 µM. In addition, the Activity in [7] worked out at 1.4%; in data set [9], 5%. In data set [8], this compound came in with a Kd of 80.8 µM. Besides, the Stability entry in [6] was “Stable”.
As for `O=C1N[C@@H](Cc2cc(I)c(O)c(I)c2)C(=O)N[C@H]1Cc1ccc(O)cc1`, the figures for the Activity in data set [1] and in data set [4] were 38% and 74%, respectively. Besides, the Kd in data set [2] came to 9.1 µM. Besides, the MIC in [3] is above 100 µM. For the same compound, the Stability result in data set [6] is listed as “Stable”.
The like results for `Cc1cc(C[C@@H]2NC(=O)[C@H](Cc3ccc(O)cc3)NC2=O)ccc1O` were, in that order, 11%, 91%, 1.1 µM, above 100 µM and “Stable”.
Consider `O=C1N[C@@H](Cc2ccc(I)cc2)C(=O)N[C@H]1Cc1ccc(I)cc1`, for which the MIC in data set [3] is above 100 µM. Also, the Activity is recorded as 7.5% in data set [7] and 3% in [9]. Besides, the Ratio result in [5] is recorded as “<= 100”. Also, the Kd in data set [8] amounted to 0.72 µM. Further, the Stability result in [6] is “Stable”.
In the case of `COc1ccc(C[C@@H]2NC(=O)[C@H](Cc3ccc(O)cc3)NC2=O)cc1`, the Ratio in data set [11] stood at 3. For the same compound, in data set [3], the MIC is above 100 µM. Also, the Activity in data set [7] worked out at 64%; in data set [9], 61%. In data set [8], this compound had a Kd of 10.4 µM. Besides, the Stability result in data set [6] is “Stable”.
Consider `O=C1N[C@@H](Cc2ccc(F)cc2)C(=O)N[C@H]1Cc1ccc(F)cc1`, for which the MIC in data set [3] is above 100 µM. Further, the Activity in data set [7] worked out at 1.5%; in [9], 1%. In data set [8], binding was put at a Kd of 6.3 µM. For the same compound, the Stability result in data set [6] was “Stable”.
With `O=C1N[C@H]2Cc3ccc(O)c(c3)-c3cc(ccc3O)C[C@@H]1NC2=O`, in [6], the Stability entry is “Unstable”.
Consider `O=C1N[C@@H](Cc2ccccc2)C(=O)N[C@H]1Cc1ccccc1`, for which the MIC in [3] was above 100 µM. The Activity in data set [7] was 0%; in data set [9], 3%. In [8], this compound yielded a Kd of 2.4 µM. In addition, the Stability entry in [6] was “Stable”.
With `O=C1N[C@@H](Cc2ccc(O)c(Cl)c2)C(=O)N[C@H]1Cc1ccc(O)cc1`, the Activity in data set [1] is 21%; in [4], 68%. Besides, the Kd in data set [2] was 1.5 µM. Also, the MIC in [3] is above 100 µM. Also, the Stability entry in data set [6] is “Stable”.
For `COc1ccc(C[C@@H]2NC(=O)[C@H](Cc3ccc(OC)cc3)NC2=O)cc1`, in data set [3], the MIC is above 100 µM. For the same compound, the Activity in data set [7] is reported as 56%; in data set [9], 35%. Moreover, the Kd in [8] turned out to be 29.4 µM. The Stability entry in [6] is on record as “Stable”.
